Results of several laboratories.
Lines come from different studies, so protocols differ.
Target: Dual specificity mitogen-activated protein kinase kinase 7 (MAP2K7, Homo sapiens, UniProt O14733)
Residues used in one study (O14733 1-419): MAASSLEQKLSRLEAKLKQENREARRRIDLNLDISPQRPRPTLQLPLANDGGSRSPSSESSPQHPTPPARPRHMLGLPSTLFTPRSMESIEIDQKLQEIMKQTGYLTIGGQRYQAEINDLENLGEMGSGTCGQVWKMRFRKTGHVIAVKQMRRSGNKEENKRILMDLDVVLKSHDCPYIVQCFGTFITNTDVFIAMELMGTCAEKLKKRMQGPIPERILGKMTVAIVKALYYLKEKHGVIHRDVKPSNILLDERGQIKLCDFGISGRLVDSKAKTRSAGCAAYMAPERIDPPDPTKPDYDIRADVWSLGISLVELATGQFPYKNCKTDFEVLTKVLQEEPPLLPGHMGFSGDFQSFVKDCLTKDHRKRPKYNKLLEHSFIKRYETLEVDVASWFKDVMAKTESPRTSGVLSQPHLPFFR

Cc1cnc(Nc2ccc(C(=O)N3CCC(N4CCCC4)CC3)cc2)nc1-c1cc2ccccc2s1 — remaining binding (binding, competition with immobilised ligand; 1 µM): 81%
Cc1nc(N2CC[C@@H](O)C2)ncc1-c1cc(C(F)(F)F)cc2[nH]ncc12 — remaining binding (binding, competition with immobilised ligand; 1 µM): 64%
CCN1CCN(Cc2ccc(C(=O)Nc3ccc(C)c(Oc4ccc5c(c4)CC(=O)N5)c3)cc2C(F)(F)F)CC1 — remaining binding (binding, competition with immobilised ligand; 1 µM): 97%
C[C@@H](c1cccc(C#N)c1)n1cc(Cl)cc(C(N)=O)c1=N — remaining binding (cell-free assay, competition with immobilised ligand; 1 µM): 99%
CC1CCCN1c1nccc(-c2cnn3ncccc23)n1 (centres unmarked) — remaining binding (binding; 1 µM): 100%
CN(C)CC#Cc1ccc(OCCCc2sc(N3CCc4cccc(C(=O)Nc5nc6ccccc6s5)c4C3)nc2C(=O)O)c(F)c1 — remaining binding (cell-free assay, competition with immobilised ligand; 1 µM): 69%
O=C(c1ccc(Nc2nccc(-c3cc4ccccc4s3)n2)cc1)N1CCC(N2CCCC2)CC1 — remaining binding (binding, competition with immobilised ligand; 1 µM): 26%
CS(=O)(=O)N1CCCC(NC(=O)[C@H](CCC2CCCCC2)NC(=O)c2ccc(CNc3ncnc4c3nnn4-c3ccccc3)cc2)C1 (some centres unmarked) — remaining binding (cell-free assay, competition with immobilised ligand; 0.1 µM): 100%
COc1cnc(Nc2cccc(S(N)(=O)=O)c2)nc1N1CCN(c2ccccc2)C(=O)C1 — remaining binding (binding, competition with immobilised ligand; 1 µM): 92%
Nc1ncc2c(n1)-c1c([nH]c3ccc(C#CC4CC4)cc13)CCCC2 — remaining binding (binding, competition with immobilised ligand; 1 µM): 100%
CN(C)c1ncc(F)c(-c2cnn3ncccc23)n1 — remaining binding (binding; 1 µM): 88%
O=C(NCCCN1CCOCC1)c1ccc(Nc2nccc(-c3cc4ccccc4s3)n2)cc1 — remaining binding (binding, competition with immobilised ligand; 1 µM): 76%
COc1ccnn2ncc(-c3ccnc(N(C)C)n3)c12 — remaining binding (binding; 1 µM): 73%
O=C(Nc1c[nH]nc1C(=O)NC1CCNCC1)c1cc(F)cc(F)c1 — remaining binding (binding, competition with immobilised ligand; 1 µM): 86%
C[C@@H]1CCN(c2nccc(-c3cnn4ncccc34)n2)C1 — remaining binding (binding; 1 µM): 100%
COc1ncc2cc3ccccc3nc2c1C#N — remaining binding (cell-free assay, competition with immobilised ligand; 5 µM): 95%
CN(CCCC(F)(F)F)c1nccc(-c2cnn3ncccc23)n1 — remaining binding (binding; 1 µM): 100%
CC1=C(C#N)[C@@H](c2ccc3[nH]nc(C)c3c2)C(C#N)=C(c2ccc(Cl)cc2)N1 — remaining binding (cell-free assay, competition with immobilised ligand; 1 µM): 92.2%
CN(C)c1nccc(-c2cnc3ncccn23)n1 — remaining binding (binding; 1 µM): 88%
Cc1nc(Cc2cccc(C(F)(F)F)c2)sc1-c1ccc(C(N)=O)nc1 — remaining binding (cell-free assay, competition with immobilised ligand; 1 µM): 100%
